# Calls of active or inactive are those of the source. No cut-off for these calls is given here.
# Tests used:
# Mus musculus [1] = assay: Antitumor activity in CF1 mice bearing Ehrlich ascites carcinoma measured as ascites volume at 10 mg/kg; assay type: functional
# Summary of the method: (§1)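 Ehrlich ascites cells (2 × 10⁶) were implanted ip in male CF1 mice (22–25 g) on day 0. Dosing was ip on days 1–8 in 0.05% Tween 80 or 5% EtOH/0.05% Tween 80, with vehicle controls. Mice were killed on day 9, and ascites fluid volume per mouse was measured.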
# Mus musculus [2] = assay: Average days survived for treated / average days survived for control at 1 (mg/kg); 9.4/9.2; assay type: functional
# Mus musculus [3] = assay: Antitumor activity in CF1 mice bearing Ehrlich ascites carcinoma measured as survivors on day 9 at 5 mg/kg; 5/5; assay type: functional
# Mus musculus [4] = assay: Antitumor activity in CF1 mice bearing Ehrlich ascites carcinoma measured as percentage inhibition at 10 mg/kg; IA= inactive; assay type: functional, organism-based; parameters: dose 10 mg/kg
# Summary of the method: (§2)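 In the Ehrlich ascites model, male CF1 mice (22–25 g) received 2 × 10⁶ cells ip on day 0 and compound ip on days 1–8, with a vehicle of 0.05% Tween 80 ± 5% EtOH. Ascites volume and ascrit were taken on day 9. % inhibition = 100 − [(vol × ascrit, treated)/(vol × ascrit, control)], with >80% taken as significant.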
# Mus musculus [5] = assay: Antitumor activity in CF1 mice bearing Ehrlich ascites carcinoma measured as ascites volume at 1 mg/kg; assay type: functional; summary of the method: as §1
# Mus musculus [6] = assay: Antitumor activity in CF1 mice bearing Ehrlich ascites carcinoma measured as ascites volume at 5 mg/kg; assay type: functional
# Summary of the method: (§3)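 Male CF1 mice (22–25 g) received 2 × 10⁶ Ehrlich carcinoma cells ip on day 0. Dosing was ip daily on days 1–8, with sacrifice on day 9. Ascites fluid volume per mouse and ascrit (packed cell volume) were measured for each group. Vehicle was 0.05% Tween 80, or 5% absolute EtOH in 0.05% Tween 80, used for both compound and control. 6-Mercaptopurine was the positive control.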
# Mus musculus [7] = assay: Antitumor activity in CF1 mice bearing Ehrlich ascites carcinoma measured as survivors on day 9 at 10 mg/kg; 5/6; assay type: functional
# Mus musculus [8] = assay: Antitumor activity in CF1 mice bearing Ehrlich ascites carcinoma measured as percent ascrit packed cell volume at 5 mg/kg; assay type: functional; summary of the method: as §3
# Mus musculus [9] = assay: Anti tumor activity in mice bearing lymphocytic leukemia P-388 at 1 mg/kg; assay type: functional
# Summary of the method: (§4)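 Male BDF1 mice (20–23 g) were inoculated ip with 1 × 10⁶ P-388 leukemia cells on day 0. Compound was given ip once daily on days 1–14 in 0.05% Tween 80 vehicle, with a vehicle control group and 5-fluorouracil as positive control. Activity was scored as % T/C, average days survived treated/control, with >125% taken as significant.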
# Mus musculus [10] = assay: Antitumor activity in CF1 mice bearing Ehrlich ascites carcinoma measured as survivors on day 9 at 1 mg/kg; 5/6; assay type: functional
# Mus musculus [11] = assay: Antitumor activity in CF1 mice bearing Ehrlich ascites carcinoma measured as percent ascrit packed cell volume at 1 mg/kg; assay type: functional
# Summary of the method: (§5)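 CF1 male mice (22–25 g) were inoculated ip with 2 × 10⁶ Ehrlich cells on day 0 and treated ip on days 1–8 in 0.05% Tween 80 or 5% EtOH/0.05% Tween 80 vehicle. On day 9 the mice were sacrificed, and the ascrit (packed cell volume) of the ascites fluid was determined.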
# Mus musculus [12] = assay: Antitumor activity in CF1 mice bearing Ehrlich ascites carcinoma measured as percentage inhibition at 5 mg/kg; assay type: functional
# Summary of the method: (§6)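 Ehrlich ascites model in male CF1 mice (22–25 g): 2 × 10⁶ cells ip on day 0, ip dosing days 1–8, kill on day 9. Percent inhibition = 100 − [(treated volume × treated ascrit)/(control volume × control ascrit)]. Greater than 80% was taken as significant. Vehicle was 0.05% Tween 80, alone or with 5% absolute EtOH. 6-Mercaptopurine was the positive control.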
# Mus musculus [13] = assay: Antitumor activity in CF1 mice bearing Ehrlich ascites carcinoma measured as percentage inhibition at 1 mg/kg; assay type: functional; summary of the method: as §2
# Mus musculus [14] = assay: Antitumor activity in CF1 mice bearing Ehrlich ascites carcinoma measured as percent ascrit packed cell volume at 10 mg/kg; assay type: functional; summary of the method: as §5
# Mus musculus [15] = assay: Average days survived for treated / average days survived for control at 30 (mg/kg); 3.0/9.2; assay type: functional
# Mus musculus [16] = assay: Antitumor activity in CF1 mice bearing Ehrlich ascites carcinoma measured as survivors on day 9 at 5 mg/kg; 6/6; assay type: functional
# Mus musculus [17] = assay: Average days survived for treated / average days survived for control at 5 (mg/kg); 8.8/9.2; assay type: functional
# Mus musculus [18] = assay: Anti tumor activity in mice bearing lymphocytic leukemia P-388 at 10 mg/kg; assay type: functional; summary of the method: as §4
# Mus musculus [19] = assay: Antitumor activity in CF1 mice bearing Ehrlich ascites carcinoma measured as percentage inhibition at 1 mg/kg; IA= inactive; assay type: functional, organism-based; parameters: dose 1 mg/kg; summary of the method: as §2
# Mus musculus [20] = assay: Anti tumor activity in mice bearing lymphocytic leukemia P-388 at 5 mg/kg; assay type: functional; summary of the method: as §4
# Mus musculus [21] = assay: Average days survived for treated / average days survived for control at 20 (mg/kg); 4.8/9.2; assay type: functional
# Mus musculus [22] = assay: Antitumor activity in CF1 mice bearing Ehrlich ascites carcinoma measured as survivors on day 9 at 1 mg/kg; 6/6; assay type: functional
# Mus musculus [23] = assay: Average days survived for treated / average days survived for control at 10 (mg/kg); 6.4/9.2; assay type: functional
# Mus musculus [24] = assay: Anti tumor activity in mice bearing lymphocytic leukemia P-388 at 30 mg/kg; assay type: functional; summary of the method: as §4
# Mus musculus [25] = assay: Average days survived for treated / average days survived for control at 1 (mg/kg); 9.6/9.2; assay type: functional
# Mus musculus [26] = assay: Anti tumor activity in mice bearing lymphocytic leukemia P-388 at 20 mg/kg; assay type: functional
# Summary of the method: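 Male BDF1 mice (20–23 g) inoculated ip with 1 × 10⁶ P-388 lymphocytic leukemia cells on day 0. Test agents were given ip once daily on days 1–14, with 0.05% Tween 80 as vehicle for treated and control groups. Read-out is %T/C, the mean days survived by treated over control. Values above 125% were counted as significant. 5-Fluorouracil was the positive control.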
# Mus musculus [27] = assay: Antitumor activity in CF1 mice bearing Ehrlich ascites carcinoma measured as percentage inhibition at 8 mg/kg; IA means inactive; assay type: functional, organism-based; parameters: dose 8 mg/kg; summary of the method: as §6
# Mus musculus [28] = assay: Antitumor activity in CF1 mice bearing Ehrlich ascites carcinoma measured as ascites volume at 8 mg/kg; assay type: functional; summary of the method: as §3
# Mus musculus [29] = assay: Antitumor activity in CF1 mice bearing Ehrlich ascites carcinoma measured as percentage inhibition at 5 mg/kg; IA means inactive; assay type: functional, organism-based; parameters: dose 5 mg/kg; summary of the method: as §6
# Mus musculus [30] = assay: Antitumor activity in 6 CF1 mice bearing Ehrlich ascites carcinoma measured as survivors on day 9 at 8 mg/kg; 6/6; assay type: functional
# Mus musculus [31] = assay: Antitumor activity in 6 CF1 mice bearing Ehrlich ascites carcinoma measured as survivors on day 9 at 5 mg/kg; 5/6; assay type: functional
# Mus musculus [32] = assay: Antitumor activity in 6 CF1 mice bearing Ehrlich ascites carcinoma measured as survivors on day 9 at 1 mg/kg; 6/6; assay type: functional
# Mus musculus [33] = assay: Antitumor activity in CF1 mice bearing Ehrlich ascites carcinoma measured as percentage inhibition at 1 mg/kg; IA means inactive; assay type: functional, organism-based; parameters: dose 1 mg/kg; summary of the method: as §6
# Mus musculus [34] = assay: Antitumor activity in CF1 mice bearing Ehrlich ascites carcinoma measured as percent ascrit packed cell volume at 8 mg/kg; assay type: functional; summary of the method: as §3
# Mus musculus [35] = assay: Antitumor activity in 6 CF1 mice bearing Ehrlich ascites carcinoma measured as survivors on day 9 at 5 mg/kg; 6/6; assay type: functional
# Mus musculus [36] = assay: (§7) Antitumor activity in CF1 mice bearing Ehrlich ascites carcinoma measured as percent ascrit packed cell volume at 3 mg/kg; assay type: functional; summary of the method: as §3
# Mus musculus [37] = assay: Antitumor activity in 6 CF1 mice bearing Ehrlich ascites carcinoma measured as survivors on day 9 at 8 mg/kg; 5/6; assay type: functional
# Mus musculus [38] = assay: Antitumor activity in CF1 mice bearing Ehrlich ascites carcinoma measured as ascites volume at 3 mg/kg; assay type: functional; summary of the method: as §3
# Mus musculus [39] = assay: Antitumor activity in 6 CF1 mice bearing Ehrlich ascites carcinoma measured as survivors on day 9 at 3 mg/kg; 6/6; assay type: functional
# Mus musculus [40] = assay: Antitumor activity in CF1 mice bearing Ehrlich ascites carcinoma measured as percentage inhibition at 3 mg/kg; IA means inactive; assay type: functional, organism-based; parameters: dose 3 mg/kg; summary of the method: as §6
# Mus musculus [41] = assay: Antitumor activity in CF1 mice bearing Ehrlich ascites carcinoma measured as percentage inhibition at 8 mg/kg; assay type: functional; summary of the method: as §6
# Mus musculus [42] = assay: Average days survived for treated / average days survived for control at 1 (mg/kg); 10/9.2; assay type: functional
# Mus musculus [43] = assay: Antitumor activity in CF1 mice bearing Ehrlich ascites carcinoma measured as percentage inhibition at 3 mg/kg; IA=inactive; assay type: functional, organism-based; parameters: dose 3 mg/kg; summary of the method: as §2
# Mus musculus [44] = assay: Antitumor activity in CF1 mice bearing Ehrlich ascites carcinoma measured as survivors on day 9 at 3 mg/kg; 6/6; assay type: functional
# Mus musculus [45] = assay: Antitumor activity in CF1 mice bearing Ehrlich ascites carcinoma measured as survivors on day 9 at 8 mg/kg; 5/6; assay type: functional
# Mus musculus [46] = assay: as §7; assay type: functional; summary of the method: as §5; remark: listed apart in the source
Compound,ascites volume (Mus musculus [1]) [ml mouse-1],Survivors (Mus musculus [3]),inhibition (Mus musculus [4]),ascites volume (Mus musculus [5]) [ml mouse-1],ascites volume (Mus musculus [6]) [ml mouse-1],Survivors (Mus musculus [7]),packed cell volume (Mus musculus [8]) [%],T/C (Mus musculus [9]) [%],packed cell volume (Mus musculus [11]) [%],inhibition in vivo at 5 mg/kg (Mus musculus [12]) [%],packed cell volume (Mus musculus [14]) [%],ascites volume (Mus musculus [28]) [ml mouse-1],Survivors (Mus musculus [32]),inhibition (Mus musculus [33]),packed cell volume (Mus musculus [34]) [%],ascites volume (Mus musculus [38]) [ml mouse-1],inhibition in vivo at 8 mg/kg (Mus musculus [41]) [%],further results
CCCSC1=C(N2CC2)C(=O)c2cnn(C)c2C1=O,1.5,5,inactive,0.26,0.88,5,37.8,102,37.2,78.5,39.4,–,–,–,–,–,–,Average survival (days) (Mus musculus [2]): 9.4; Survivors (Mus musculus [10]): 5; inhibition in vivo at 1 mg/kg (Mus musculus [13]): 74.1%
Cn1ncc2c1C(=O)C(Cl)=C(N1CC1)C2=O,3.4,–,inactive,2,2.5,5,41.4,107,35.2,5.8,37.3,–,–,–,–,–,–,Average survival (days) (Mus musculus [15]): 3; Survivors (Mus musculus [16]): 6; Average survival (days) (Mus musculus [17]): 8.8; T/C (Mus musculus [18]): 70%; inhibition (Mus musculus [19]): inactive; T/C (Mus musculus [20]): 96%; Average survival (days) (Mus musculus [21]): 4.8; Survivors (Mus musculus [22]): 6; Average survival (days) (Mus musculus [23]): 6.4; T/C (Mus musculus [24]): 33%; Average survival (days) (Mus musculus [25]): 9.6; T/C (Mus musculus [26]): 52%
NC1=C(Cl)C(=O)c2[nH]ncc2C1=O,–,–,–,2.1,2.7,–,32.3,–,37.6,–,–,3,6,inactive,29.1,–,–,inhibition (Mus musculus [27]): inactive; inhibition (Mus musculus [29]): inactive; Survivors (Mus musculus [30]): 6; Survivors (Mus musculus [31]): 5
CC(=O)NC1=C(Cl)C(=O)c2[nH]ncc2C1=O,–,–,–,3.6,0.33,–,20.2,–,40,83.2,–,1.8,6,inactive,30.8,3.6,46.9,Survivors (Mus musculus [35]): 6; packed cell volume (Mus musculus [36]): 38.1%; Survivors (Mus musculus [37]): 5; Survivors (Mus musculus [39]): 6; inhibition (Mus musculus [40]): inactive
CC(=O)NC1=C(N2CC2)C(=O)c2c(cnn2C)C1=O,–,5,–,–,0.9,–,37.4,109,–,78.3,–,1.2,–,–,38.6,3.2,25.8,Average survival (days) (Mus musculus [42]): 10; inhibition (Mus musculus [43]): inactive; Survivors (Mus musculus [44]): 6; Survivors (Mus musculus [45]): 5; packed cell volume (Mus musculus [46]): 41.4%
